Laboratory results taken from ChEMBL document CHEMBL1154808, “Synthesis, characterization and biological activities of some new benzo[b]thiophene derivatives” (2010).
In brackets after ≈: the same amount, converted by molar mass.

How the values were obtained:
Type in all cases: functional
Bacillus subtilis = experiment: Antibacterial activity against Bacillus subtilis after 16 to 18 hrs by serial dilution method
Summary of the method: (§1)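 Compounds were dissolved in DMF and serially diluted. A standard drop of the prepared culture was added to each dilution, and tubes were incubated for 16–18 h at 37 °C. MIC was read as the highest dilution that stayed clear with no turbidity, determined separately for each organism. Candida albicans was tested by the same procedure.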

Candida albicans = experiment: Antifungal activity against Candida albicans after 16 to 18 hrs by serial dilution method; summary of the method: as §1
Escherichia coli = experiment: Antibacterial activity against Escherichia coli after 16 to 18 hrs by serial dilution method; summary of the method: as §1
Pseudomonas aeruginosa = experiment: Antibacterial activity against Pseudomonas aeruginosa after 16 to 18 hrs by serial dilution method; summary of the method: as §1
Staphylococcus aureus = experiment: Antibacterial activity against Staphylococcus aureus after 16 to 18 hrs by serial dilution method; summary of the method: as §1

SMILES	MIC (Bacillus subtilis) [µg/mL]	MIC (Candida albicans) [µg/mL]	MIC (Escherichia coli) [µg/mL]	MIC (Pseudomonas aeruginosa) [µg/mL]	MIC (Staphylococcus aureus) [µg/mL]
Clc1ccccc1OCc1nnc2sc(-c3sc4ccccc4c3Cl)nn12	6 (≈ 13.8 µM)	6 (≈ 13.8 µM)	6 (≈ 13.8 µM)	6 (≈ 13.8 µM)	6 (≈ 13.8 µM)
CC1=NN(C(=O)c2sc3ccccc3c2Cl)C(=O)/C1=N/Nc1cc(Cl)ccc1Cl	6 (≈ 12.9 µM)	6 (≈ 12.9 µM)	6 (≈ 12.9 µM)	6 (≈ 12.9 µM)	12.5 (≈ 26.8 µM)
O=C(c1sc2ccccc2c1Cl)n1nc(-c2ccc([N+](=O)[O-])s2)cc1-c1ccccc1	6 (≈ 12.9 µM)	6 (≈ 12.9 µM)	3 (≈ 6.44 µM)	6 (≈ 12.9 µM)	3 (≈ 6.44 µM)
O=C(c1sc2ccccc2c1Cl)n1nc(-c2ccc([N+](=O)[O-])s2)cc1-c1ccc(Cl)cc1	6 (≈ 12 µM)	3 (≈ 6 µM)	6 (≈ 12 µM)	6 (≈ 12 µM)	3 (≈ 6 µM)
Clc1ccccc1OCc1nnc(-c2sc3ccccc3c2Cl)o1	6 (≈ 15.9 µM)	6 (≈ 15.9 µM)	6 (≈ 15.9 µM)	6 (≈ 15.9 µM)	6 (≈ 15.9 µM)
Clc1ccc(OCc2nnc(-c3sc4ccccc4c3Cl)o2)c(Cl)c1	6 (≈ 14.6 µM)	6 (≈ 14.6 µM)	6 (≈ 14.6 µM)	6 (≈ 14.6 µM)	6 (≈ 14.6 µM)
CC1=NN(C(=O)c2sc3ccccc3c2Cl)C(=O)/C1=N/Nc1ccccc1	6 (≈ 15.1 µM)	6 (≈ 15.1 µM)	6 (≈ 15.1 µM)	6 (≈ 15.1 µM)	6 (≈ 15.1 µM)
CC1=NN(C(=O)c2sc3ccccc3c2Cl)C(=O)/C1=N/Nc1ccc(C)cc1[N+](=O)[O-]	6 (≈ 13.2 µM)	6 (≈ 13.2 µM)	6 (≈ 13.2 µM)	6 (≈ 13.2 µM)	6 (≈ 13.2 µM)
Cc1ccc(OCc2nnc3sc(-c4sc5ccccc5c4Cl)nn23)cc1	6 (≈ 14.5 µM)	6 (≈ 14.5 µM)	6 (≈ 14.5 µM)	6 (≈ 14.5 µM)	6 (≈ 14.5 µM)
CC1=NN(C(=O)c2sc3ccccc3c2Cl)C(=O)/C1=N/Nc1ccc(Cl)cc1C	6 (≈ 13.5 µM)	6 (≈ 13.5 µM)	6 (≈ 13.5 µM)	6 (≈ 13.5 µM)	6 (≈ 13.5 µM)
COc1ccc(-c2cc(-c3ccc(Cl)cc3)n(C(=O)c3sc4ccccc4c3Cl)n2)cc1	6 (≈ 12.5 µM)	6 (≈ 12.5 µM)	6 (≈ 12.5 µM)	6 (≈ 12.5 µM)	6 (≈ 12.5 µM)
COc1ccc(-c2cc(-c3ccccc3)n(C(=O)c3sc4ccccc4c3Cl)n2)cc1	6 (≈ 13.5 µM)	3 (≈ 6.74 µM)	6 (≈ 13.5 µM)	6 (≈ 13.5 µM)	6 (≈ 13.5 µM)
OC(Cn1cncn1)(Cn1cncn1)c1ccc(F)cc1F [FLUCONAZOLE]		6 (≈ 19.6 µM)			
NC(=O)N/N=C/c1ccc([N+](=O)[O-])o1 [NITROFURAZONE]	12.5 (≈ 63.1 µM)		6 (≈ 30.3 µM)	12.5 (≈ 63.1 µM)	12.5 (≈ 63.1 µM)
